Sampled rows, rich in hits. Any-hit rate of the full collection: about 3.3%.
rCAG RNA binder – binders of r(CAG) RNA repeats, primary screen, biochemical, fluorescence; AID 651821, 2012; r(CAG) RNA repeat, TO-PRO-1 dye displacement fluorescence; 370,000 tested, 1.3% active; inhibition, % at 3 µM;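 active = inhibition above the plate cutoff, the mean of all test compounds on that plate plus 3 SD, cut at about 35% in these data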;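 also: higher means more dye released from RNA so lower well fluorescence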
HTRA1 inh – HTRA1 serine protease inhibitors, primary screen, biochemical, fluorescence polarization, HTS; 340,000 tested, 0.5% active; recombinant HTRA1, FP-rhodamine activity-based probe; Q92743; AID 504803, 2011; inhibition, % at 5.96 µM; in the data active = inhibition above about 36%
mABHD4 FP – ABHD4 inhibitors, primary screen, biochemical, fluorescence polarization, mouse; (Lyso)-N-acylphosphatidylethanolamine lipase (Mus musculus), Q8VD66; purified mABHD4, FP-Rh probe fluorescence polarization; inhibition, % at 8.92 µM; 370,000 tested, 0.54% active; AID 720543, 2013;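 active = inhibition exceeding the mean over every tested compound plus 3 SD, cut at about 30% in these data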
Target sequence (Q8VD66 whole entry, looked up): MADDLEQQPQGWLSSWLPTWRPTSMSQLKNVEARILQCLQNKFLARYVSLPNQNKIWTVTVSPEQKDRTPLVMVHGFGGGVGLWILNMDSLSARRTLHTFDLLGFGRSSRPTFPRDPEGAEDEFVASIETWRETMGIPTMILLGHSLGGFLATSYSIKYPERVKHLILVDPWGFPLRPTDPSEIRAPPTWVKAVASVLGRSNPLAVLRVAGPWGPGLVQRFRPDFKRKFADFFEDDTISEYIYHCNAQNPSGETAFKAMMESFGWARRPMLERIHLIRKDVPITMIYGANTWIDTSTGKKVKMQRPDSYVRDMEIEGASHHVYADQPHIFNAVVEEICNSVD
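Test system: mouse ABHD4 enzyme, wild type. Reagent: FP-Rh fluorescent activity-based probe, added after compound pre-incubation. Timing: pre-incubation 45 min, probe exposure 60 min, at 25 °C. Technique: FP readout, ex 525 nm / em 598 nm. Benchmarks: high control S159A mutant with DMSO, low control median of compound wells.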
PRMT1 FP inh – PRMT1 methyltransferase inhibitors, primary screen, biochemical, fluorescence polarization. recombinant PRMT1, activity-based probe fluorescence polarization. inhibition, % at 2.79 µM. 370,000 tested, 1.3% active;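 active = inhibition above about 21% made by adding two undisclosed values, limit read from the data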
SIAE inh – human SIAE inhibitors, primary screen, biochemical, fluorescence polarization, FP-Rh probe, 1536-well HTS. SIAE FP-Rh probe binding. 370,000 tested, 0.69% active. inhibition, % at 9.66 µM. Sialate O-acetylesterase (Homo sapiens), Q9HAT2;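 active = inhibition above a cutoff: mean of compounds within the control limits plus 3 SD of those, cut at about 17% in these data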
SIAE confirm – human SIAE inhibitors, retest, confirmation, biochemical, fluorescence polarization, FP-Rh probe, triplicate; shares compounds with SIAE inh; SIAE FP-Rh activity-based probe; inhibition, % at 9.66 µM; 2,300 tested, 13% active; AID 1117263, 2014;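 active = mean inhibition of the replicates above the hit cutoff set in the primary screen, cut at about 17% in these data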;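 also: inhibitors lower polarization as more probe stays unbound to SIAE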
Of the large screens only hits and unclear results are named; the others gave an inactive call (follow-up assays come after a bar, where shown).

CN(C)c1ccc(CN(CC2CCCO2)C(=O)c2cc3ccccc3o2)cc1 (stereo not drawn)	SIAE inh 20 | SIAE confirm inactive
O=C(Cc1c[nH]c2ccccc12)Nc1ccc(Nc2cccnc2)c(-c2ccc(F)c(F)c2)c1	SIAE inh 27.8 (no result: HTRA1 inh) | SIAE confirm inactive
Cc1ccc(S(=O)(=O)NCCCN(C)C)cc1	SIAE inh 19.1 | SIAE confirm inactive
Cc1cc2c(cc1C)NC(CC(=O)NCc1ccccc1)C(=O)N2 (stereo not drawn)	none
Cc1c(C)n2c(SCC(=O)Nc3cccc4ccccc34)nnc2[nH]c1=O	none
Nc1c(N)c2ccccc2oc1=O	none
Cc1cc(C(=O)O)ccc1N/C=C1\CCCC(C)C1=O (stereo not drawn)	none
Cc1ccccc1/C=N/Nc1ccnc2cc(Cl)ccc12	SIAE inh 26 | SIAE confirm 31
CN1CCC(=NNC(=O)CN(c2cccc([N+](=O)[O-])c2)S(=O)(=O)c2ccccc2)CC1	SIAE inh 22.6 | SIAE confirm inactive
CCCCOCCCNC(=O)C[C@H]1C[C@@]2(C(=O)OC)C(=C[C@H](C(C)(C)C)O[C@@H]2C)N(Cc2ccc3c(c2)OCO3)C1=O	none (no result: HTRA1 inh)
O=C1NC(=Nc2ccc(O)cc2)S/C1=C/c1ccco1	none
CCN(CC)c1ccc(/C=N/NC(=O)c2c[nH]c3ccccc23)cc1	SIAE inh 24 | SIAE confirm inactive
COc1ccc(C(=O)C[n+]2ccccc2/C=N/O)cc1	SIAE inh 18.2 | SIAE confirm inactive
COC(=O)CSc1nnc(NC(=O)c2ccc3c(c2)OCO3)s1	SIAE inh 18.7 | SIAE confirm inactive
Cn1c(=O)c2c(ncn2Cc2ccc(O)c([N+](=O)[O-])c2)n(C)c1=O	none (no result: HTRA1 inh)
COc1cc2ccccc2cc1C(=O)N1CCCC1	SIAE inh 22.1 | SIAE confirm inactive
O=C(Nc1ccc2[nH]c(=S)sc2c1)Nc1ccccc1F	SIAE inh 26.2 | SIAE confirm inactive
CSc1nnc(C)c(/C=C/NOCc2ccc(Cl)cc2)n1	SIAE inh 18.5 | SIAE confirm inactive
O=C(CN(Cc1ccc(Br)cc1)S(=O)(=O)c1ccccc1)NCC1CCCO1 (stereo not drawn)	SIAE inh 18.1 | SIAE confirm inactive
NS(=O)(=O)c1ccc(-c2ccc(C=NC3CCS(=O)(=O)C3)o2)cc1 (stereo not drawn)	none
CN(C)c1ccc(NC(=O)CSc2nnc(C3CCCCC3)n2N)cc1	SIAE inh 20.3 | SIAE confirm inactive
COC(=O)c1cc(-c2ccc(C(C)=O)cc2)c(=O)n2c1CCC2	none (no result: HTRA1 inh)
CN(C)Cc1c(O)ccc2occ(C(=O)c3ccc(F)cc3)c12	SIAE inh 22 | SIAE confirm inactive
COc1ccc(S(=O)(=O)N(CC(=O)NCC2CCCO2)Cc2ccccc2)cc1 (stereo not drawn)	none
O=S(=O)(O)c1cc(O)c2cc(Nc3ccccc3)ccc2c1	rCAG RNA binder 43.0, mABHD4 FP 65.5, SIAE inh 18.4 (no result: PRMT1 FP inh) | SIAE confirm 43.2
CCC(CC)C(=O)Nc1nnc(SCC(=O)NC2CC2)s1	none
CN(c1cccnc1)c1ccc(NC(=O)Cc2c[nH]c3ccccc23)cc1-c1cccnc1F	none (no result: HTRA1 inh)
O=C(COC(=O)/C=C/c1cccs1)Nc1nc(-c2cccc(Br)c2)cs1	SIAE inh 30.4 | SIAE confirm inactive
Cc1ccccc1NC(=S)NCc1ccc2c(c1)OCO2	none
COc1ccc(C2/C=C\CC(NS(=O)(=O)c3ccc(C)cc3)CC(=O)N2Cc2ccccc2F)cc1 (stereo not drawn)	none (no result: rCAG RNA binder, mABHD4 FP, PRMT1 FP inh, SIAE inh)
Cc1c(C(=O)N/N=C/c2ccc(-c3ccccc3[N+](=O)[O-])o2)sc(N)c1C#N	SIAE inh 26.4 | SIAE confirm inactive
O=[N+]([O-])c1cc(-c2cnc3ccccc3n2)ccc1Cl	none
COc1ccc(NC(=O)c2cc(-c3ccco3)nc3ccccc23)cc1	none
CN(C)C(=S)N=Nc1[nH]c2ccccc2c1O	SIAE inh 20.7 (no result: HTRA1 inh) | SIAE confirm inactive
CCC[C@H]1[C@@H](OC(=O)NCc2ccccc2)CC[C@@]23CCCN2C(=O)CCC[C@@H]13	none (no result: rCAG RNA binder, HTRA1 inh)
CC(=O)N1CCCN(C(=O)Cn2cnc3ccccc3c2=O)CC1	none (no result: HTRA1 inh)
O=S(=O)(c1ccc(NC(=S)NC2CCCC2)cc1)N1CCCC1	none
CCc1ccccc1NNC(=O)c1snnc1C	SIAE inh 17 (no result: HTRA1 inh) | SIAE confirm inactive
O=C1CC(SC(=NCc2ccc3c(c2)OCO3)Nc2ccccc2)C(=O)N1c1ccccc1 (stereo not drawn)	none
O=C(Nc1ccc(F)cc1)N1CCCCCC1	SIAE inh 17.8 | SIAE confirm inactive
CCOC(=O)c1c(C)[nH]c(C(=O)NCCc2ccc(OC)c(OC)c2)c1C	SIAE inh 22.0 | SIAE confirm inactive
CC(=O)C1=C(O)C(=O)N(c2ccc(S(N)(=O)=O)cc2)C1c1cccc([N+](=O)[O-])c1 (stereo not drawn)	none
O=C(CN(C(=O)CSc1nc2ccccc2o1)c1cccc(F)c1)NC1CCCCC1	none
CN(C)C(=O)c1cnc(Cc2c[nH]c3ccccc23)c(I)c1	SIAE inh 17.5 (no result: HTRA1 inh) | SIAE confirm inactive
O=C(N[C@H](CO)Cc1ccccc1)[C@H]1O[C@@H](n2ccc(=O)[nH]c2=O)[C@H](O)[C@@H]1O	SIAE inh 47.7 (no result: HTRA1 inh) | SIAE confirm 43.9
COC(=O)[C@]12C[C@H](CC(=O)N3CCCCC3)C(=O)N(Cc3ccc(Cl)cc3Cl)C1=C[C@H](C1CCCC1)O[C@@H]2C	none (no result: HTRA1 inh)
Nn1c(Nc2ccccc2)nc2ccccc21	SIAE inh 23.3 | SIAE confirm inactive
Cc1ccc(C(Nc2ccccc2)c2ccc3ccc(C)nc3c2O)c(C)c1 (stereo not drawn)	none (no result: HTRA1 inh)
COc1ccccc1CNC(=O)N1CCC(c2nc3ccc(Cl)cc3[nH]2)CC1	none (no result: HTRA1 inh)
O=c1cc(Cl)[nH]c(=O)n1CCNc1ncc(C(F)(F)F)cc1Cl	none
COc1ccc(N(CC(=O)NC2CCCC2)C(=O)Cn2nnc(-c3ccc(C)o3)n2)cc1	SIAE inh 18.0 | SIAE confirm inactive
S=C(NNc1ccnc2cc(Cl)ccc12)Nc1ccccc1Cl	SIAE inh 24.4 | SIAE confirm 20.5
O=C(COC(=O)c1ccc(F)c(S(=O)(=O)N2CCOCC2)c1)NCc1ccc(Cl)cc1	none
O=C(CN1CCN(Cc2cccc(C(F)(F)F)c2)CC1)NCC(=O)Nc1ccc(F)c(F)c1F	none
Nc1ccc(O)c(-c2nc3ccccc3s2)c1	none
Cc1ccc(OCCn2cc(/C(N)=N/O)c3ccccc32)cc1C	SIAE inh 19.7 | SIAE confirm inactive
CCOc1ccc(CN2C(=O)c3ccccc3C2=O)cc1C(=O)N1CCC(C(N)=O)CC1	SIAE inh 21.6 | SIAE confirm inactive
CCOc1ccc(OCCOC(=O)CN(C)S(=O)(=O)c2ccc(NC(C)=O)cc2)cc1	SIAE inh 20 | SIAE confirm inactive
CCOc1ccc(/C=N/Nc2cc(N3CCOCC3)nc(C)n2)c(O)c1	SIAE inh 31.3 | SIAE confirm 26.2
Cc1ccc(/C=N/Nc2ccnc3cc(Cl)ccc23)c(C)c1	SIAE inh 44 | SIAE confirm 59

Screening results deposited in PubChem by The Scripps Research Institute Molecular Screening Center.
